Measurements: ChEMBL document CHEMBL2346664, “Synthesis, characterization and in vitro anticancer evaluation of novel 1,2,4-triazolin-3-one derivatives” (2013)

Assays:
Assay type in all cases: functional
KM12 = test: Growth inhibition of human KM12 cells assessed as cell growth at 10 '-5 M after 48 hrs by sulforhodamine B assay; conditions: KM12, 48 h, read-out: Activity
HCT-15 [1] = test: Growth inhibition of human HCT15 cells assessed as cell growth at 10 '-5 M after 48 hrs by sulforhodamine B assay; conditions: HCT-15, 48 h, read-out: Activity
SN12C [2] = test: Growth inhibition of human SN12C cells assessed as cell growth at 10 '-6 M after 48 hrs by sulforhodamine B assay; conditions: read-out: Activity
A498 = test: Growth inhibition of human A498 cells assessed as cell growth at 10 '-6 M after 48 hrs by sulforhodamine B assay; conditions: A498, 48 h, read-out: Activity
Summary of the method: (§1)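 Percent growth at each of the five concentrations of the 48 h continuous-exposure NCI SRB screen. Drug stocks were in DMSO at 400× the top final concentration and diluted in medium with gentamicin. Growth was calculated as [(Ti-Tz)/(C-Tz)]×100 when Ti ≥ Tz, or [(Ti-Tz)/Tz]×100 when Ti < Tz. Tz plates were fixed at drug addition; untreated wells served as control. Absorbance was read at 515 nm.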

OVCAR-3 [3] = test: Growth inhibition of human OVCAR3 cells assessed as cell growth at 10 '-6 M after 48 hrs by sulforhodamine B assay; conditions: OVCAR-3, 48 h, read-out: Activity
[4] = Growth inhibition of human […] cells assessed as growth inhibition at 10 uM after 48 hrs by sulforhodamine B assay; conditions: read-out: GI
Summary of the method: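 Percent growth inhibition from the single 10^-5 M NCI-60 screen, reported as 100 minus growth percent. Growth percent was measured after 48 h drug exposure at 37 °C, 5% CO2, using TCA fixation, SRB staining and absorbance at 515 nm, against untreated controls and time-zero plates.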

NCI-H23 = test: Growth inhibition of human NCI-H23 cells assessed as growth inhibition at 10 uM after 48 hrs by sulforhodamine B assay; conditions: NCI-H23, 48 h, read-out: GI
HOP-62 = test: Growth inhibition of human HOP62 cells assessed as growth inhibition at 10 uM after 48 hrs by sulforhodamine B assay; conditions: HOP-62, 48 h, read-out: GI
MDA-MB-468 = test: Growth inhibition of human MDA-MB-468 cells assessed as cell growth at 10 '-4 M after 48 hrs by sulforhodamine B assay; conditions: MDA-MB-468, 48 h, read-out: Activity
MDA-MB-231 [5] = test: Growth inhibition of human MDA-MB-231 cells assessed as cell growth at 10 '-4 M after 48 hrs by sulforhodamine B assay; conditions: MDA-MB-231, 48 h, read-out: Activity
SR = test: Growth inhibition of human SR cells assessed as cell growth at 10 '-6 M after 48 hrs by sulforhodamine B assay; conditions: read-out: Activity
HL-60(TB) = test: Growth inhibition of human HL-60(TB) cells assessed as cell growth at 10 '-6 M after 48 hrs by sulforhodamine B assay; conditions: HL-60, 48 h, read-out: Activity
Summary of the method: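 Five-dose NCI protocol with final concentrations of 0.01–100 µM and drug diluted from a DMSO stock (400× the top concentration) in medium with gentamicin. Cells were pre-incubated 24 h, then exposed 48 h at 37 °C. Suspension cells were fixed with 16% final TCA, SRB-stained and read at 515 nm. Percentage growth at each level was [(Ti−Tz)/(C−Tz)]×100, or [(Ti−Tz)/Tz]×100 when Ti < Tz.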

OVCAR-4 = test: Growth inhibition of human OVCAR4 cells assessed as cell growth at 10 '-7 M after 48 hrs by sulforhodamine B assay; conditions: OVCAR-4, 48 h, read-out: Activity
UACC-62 [6] = test: Growth inhibition of human UACC62 cells assessed as cell growth at 10 '-7 M after 48 hrs by sulforhodamine B assay; conditions: UACC-62, 48 h, read-out: Activity
OVCAR-3 [7] = test: Growth inhibition of human OVCAR3 cells assessed as cell growth at 10 '-4 M after 48 hrs by sulforhodamine B assay; conditions: OVCAR-3, 48 h, read-out: Activity
A549 = test: Growth inhibition of human A549 cells assessed as cell growth at 10 '-8 M after 48 hrs by sulforhodamine B assay; conditions: A549, 48 h, read-out: Activity; summary of the method: as §1
SN12C [8] = test: Growth inhibition of human SN12C cells after 48 hrs by sulforhodamine B assay
[9] = Growth inhibition of human EKVX cells assessed as cell growth at 10 '-4 M after 48 hrs by sulforhodamine B assay; conditions: read-out: Activity
K562 = test: Growth inhibition of human K562 cells assessed as cell growth at 10 '-4 M after 48 hrs by sulforhodamine B assay; conditions: K562, 48 h, read-out: Activity
SK-OV-3 = test: Growth inhibition of human SKOV3 cells assessed as cell growth at 10 '-5 M after 48 hrs by sulforhodamine B assay; conditions: SK-OV-3, 48 h, read-out: Activity
SK-MEL-2 = test: Growth inhibition of human SK-MEL-2 cells after 48 hrs by sulforhodamine B assay; conditions: SK-MEL-2, 48 h
HCT-15 [10] = test: Growth inhibition of human HCT15 cells after 48 hrs by sulforhodamine B assay; conditions: HCT-15, 48 h
Summary of the method: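 NCI 60-cell-line five-dose screen. Cells were plated at 5,000–40,000/well by doubling time and grown 24 h at 37 °C, 5% CO2. Time-zero plates were TCA-fixed. Drug from DMSO stock was tested at 0.01, 0.1, 1, 10 and 100 µM final for 48 h continuous exposure. Read-out was SRB at 515 nm. GI50 is the concentration giving 50% reduction in net protein increase versus untreated control.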

MDA-MB-231 [11] = test: Growth inhibition of human MDA-MB-231 cells assessed as growth inhibition at 10 uM after 48 hrs by sulforhodamine B assay; conditions: MDA-MB-231, 48 h, read-out: GI
786-0 = test: Growth inhibition of human 786-0 cells assessed as cell growth at 10 '-8 M after 48 hrs by sulforhodamine B assay; conditions: 786-0, 48 h, read-out: Activity; summary of the method: as §1
SK-MEL-5 = test: Growth inhibition of human SK-MEL-5 cells assessed as cell growth at 10 '-5 M after 48 hrs by sulforhodamine B assay; conditions: SK-MEL-5, 48 h, read-out: Activity
LOX IMVI = test: Growth inhibition of human LOXIMVI cells assessed as cell growth at 10 '-5 M after 48 hrs by sulforhodamine B assay; conditions: read-out: Activity
UACC-62 [12] = test: Growth inhibition of human UACC62 cells assessed as cell growth at 10 '-8 M after 48 hrs by sulforhodamine B assay; conditions: UACC-62, 48 h, read-out: Activity
SK-MEL-28 = test: Growth inhibition of human SK-MEL-28 cells assessed as cell growth at 10 '-8 M after 48 hrs by sulforhodamine B assay; conditions: SK-MEL-28, 48 h, read-out: Activity
[13] = Growth inhibition of human EKVX cells assessed as cell growth at 10 '-8 M after 48 hrs by sulforhodamine B assay; conditions: read-out: Activity
[14] = read-out: LD50 (the source's name)

## Cc1cc(=O)oc2cc(OCCn3c(C)nn(-c4ccc(Cl)cc4)c3=O)ccc12
KM12
  growth at 10 µM: 21%
HCT-15 [1]
  growth at 10 µM: 20%
SN12C [2]
  growth at 1 µM: 82%
A498
  growth at 1 µM: 52%
OVCAR-3 [3]
  growth at 1 µM: 96%
[4]
  inhibition of growth at 10 µM: 67.1%
NCI-H23
  inhibition of growth at 10 µM: 54.2%
HOP-62
  inhibition of growth at 10 µM: 72.7%
MDA-MB-468
  growth at 100 µM: -5%
MDA-MB-231 [5]
  growth at 100 µM: 11%
SR
  growth at 1 µM: 29%
HL-60(TB)
  growth at 1 µM: 91%
OVCAR-4
  growth at 0.1 µM: 90%
UACC-62 [6]
  growth at 0.1 µM: 90%
OVCAR-3 [7]
  growth at 100 µM: -29%
A549
  growth at 0.01 µM: 97%
SN12C [8]
  GI50: 5.54 µM
  TGI: > 1 µM
SN12C [8]; [14]
  CC50: > 1 µM
[9]
  growth at 100 µM: 55%
K562
  growth at 100 µM: 12%
SK-OV-3
  growth at 10 µM: 16%
SK-MEL-2
  GI50: 1.82 µM
  TGI: > 1 µM
SK-MEL-2; [14]
  CC50: > 1 µM
HCT-15 [10]
  GI50: 3.2 µM
  TGI: > 1 µM
HCT-15 [10]; [14]
  CC50: > 1 µM
MDA-MB-231 [11]
  inhibition of growth at 10 µM: 52.5%
786-0
  growth at 0.01 µM: 103%
SK-MEL-5
  growth at 10 µM: 13%
LOX IMVI
  growth at 10 µM: 39%
UACC-62 [12]
  growth at 0.01 µM: 97%
SK-MEL-28
  growth at 0.01 µM: 105%
[13]
  growth at 0.01 µM: 96%
